Measurements: ChEMBL document CHEMBL1143088, “Non-acidic pyrazole EP1 receptor antagonists with in vivo analgesic efficacy” (Bioorg Med Chem Lett, 2008)

Key:
[1] = Volume of distribution at steady state in rat at 10 mL/h/kg, iv; format: ADME, organism-based; conditions: in vivo, read-out: Vdss
In short: (§1)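 Male rats (n = 1 per compound) dosed iv at 10 mL/h/kg over 1 h via femoral vein cannula, target 1 mg free compound/kg, formulated at 0.1 mg/mL in 0.9% saline with 2% DMSO and 10–20% Kleptose (some with a molar equivalent NaOH), filtered before dosing.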

[2] = target: T1, Prostaglandin E2 receptor EP1 subtype (Homo sapiens, UniProt P34995); experiment: Displacement of [3H]PGE2 from human PGE2-EP1 receptor expressed in CHO-K1 cells; format: cell-based
T1 sequence (P34995 whole entry): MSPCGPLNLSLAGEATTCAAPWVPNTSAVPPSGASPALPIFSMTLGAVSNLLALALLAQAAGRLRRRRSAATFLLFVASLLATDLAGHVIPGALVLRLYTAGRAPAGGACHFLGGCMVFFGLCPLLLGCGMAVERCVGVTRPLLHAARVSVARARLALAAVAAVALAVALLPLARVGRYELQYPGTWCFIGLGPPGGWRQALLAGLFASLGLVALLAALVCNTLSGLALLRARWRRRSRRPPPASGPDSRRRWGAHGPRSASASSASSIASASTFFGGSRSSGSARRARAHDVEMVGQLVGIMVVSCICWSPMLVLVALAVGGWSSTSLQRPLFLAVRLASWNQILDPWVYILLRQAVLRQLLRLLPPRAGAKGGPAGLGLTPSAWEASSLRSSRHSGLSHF

[3] = Clearance in blood in rat at 10 mL/h/kg, iv; format: ADME, organism-based; conditions: whole blood; in short: as §1
[4] = Distribution coefficient, logD at pH 7.4; format: physicochemical; conditions: octanol/water
In short: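 Distribution coefficient between n-octanol and water buffered to pH 7.4; log10 of ratio of equilibrium concentrations of all species.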

[5] = Half life in rat at 10 mL/h/kg, iv; format: ADME, organism-based; conditions: in vivo; in short: as §1

Row | Vd [1] | IC50 [2] | clearance [3] | logD [4] | half-life [5] | SMILES
1 | 3 L/kg | 79.4 nM | 98 mL/min/kg | 3.1 |  | Cc1cc(NC(=O)OCc2ccccn2)nn1Cc1cc(Cl)ccc1OCc1ccccc1
2 |  | 10 nM |  | > 3.7 |  | Cc1cc(NC(=O)CC(C)(C)C)nn1Cc1cc(Cl)ccc1OCc1ccccc1
3 |  | 15.8 nM |  | 3.5 |  | Cc1cc(NC(=O)C2CCCC2)nn1Cc1cc(Cl)ccc1OCc1ccccc1
4 |  | 25.1 nM |  | > 3.7 |  | Cc1cc(NC(=O)C(C)C)nn1Cc1cc(Cl)ccc1OCc1ccccc1
5 |  | 50.1 nM |  | > 3.7 |  | Cc1cc(C(=O)NCc2cccnc2)nn1Cc1cc(Cl)ccc1OCc1ccccc1
6 | 3.6 L/kg | 25.1 nM | 68 mL/min/kg | > 3.7 | 1.3 h | Cc1cc(C(=O)NCc2ccccn2)nn1Cc1cc(Cl)ccc1OCc1ccccc1
7 |  | 39.8 nM |  | > 3.7 |  | Cc1cc(NC(=O)C(F)(F)c2ccccc2)nn1Cc1cc(Cl)ccc1OCc1ccccc1
8 |  | 63.1 nM |  | > 3.7 |  | Cc1cc(NC(=O)C(C)(C)c2ccccc2)nn1Cc1cc(Cl)ccc1OCc1ccccc1
9 |  | 200 nM |  | 2.8 |  | Cc1cc(C(=O)Nc2cccc(F)c2)nn1Cc1cc(Cl)ccc1OCc1ccccc1
10 |  | 79.4 nM |  | 3.1 |  | Cc1cc(NC(=O)OCc2ccccc2)nn1Cc1cc(Cl)ccc1OCc1ccccc1
11 |  | 15.8 nM | 50 mL/min/kg | > 3.7 |  | Cc1cc(NC(=O)c2ccccc2)nn1Cc1cc(Cl)ccc1OCc1ccccc1
12 |  | 251 nM |  |  |  | O=C(Nc1ccn(Cc2cc(Cl)ccc2OCc2ccccc2)n1)c1ccccc1
13 |  | 63.1 nM |  | 3.4 |  | Cc1cc(NC(=O)OC2CCOCC2)nn1Cc1cc(Cl)ccc1OCC(C)C
14 |  | 50.1 nM |  | 3.5 |  | Cc1cc(NC(=O)OC(C)(C)C(F)(F)F)nn1Cc1cc(Cl)ccc1OCC(C)C
15 |  | 200 nM |  | 3.3 |  | Cc1cc(C(=O)NN2CCCCC2)nn1Cc1cc(Cl)ccc1OCC(C)C
16 | 3.9 L/kg | 25.1 nM | 124 mL/min/kg | 3.3 |  | Cc1cc(NC(=O)OCC(C)C)nn1Cc1cc(Cl)ccc1OCc1ccccc1
17 |  | 79.4 nM |  | 3 |  | Cc1cc(C(=O)Nc2ccc(F)cc2)nn1Cc1cc(Cl)ccc1OCc1ccccc1
18 |  | 39.8 nM |  | > 3.7 |  | Cc1cc(NC(=O)C2CCCO2)nn1Cc1cc(Cl)ccc1OCc1ccccc1 (stereo not given)
19 |  | 79.4 nM |  | > 3.7 |  | Cc1cc(C(=O)NCc2ccncc2)nn1Cc1cc(Cl)ccc1OCc1ccccc1
20 |  | 10 nM |  | 1 |  | Cc1cc(C(=O)O)nn1Cc1cc(Cl)ccc1OCc1ccccc1
21 | 7.5 L/kg | 12.6 nM | 59 mL/min/kg | > 3.7 | 2.9 h | Cc1cc(NC(=O)Cc2ccccc2)nn1Cc1cc(Cl)ccc1OCc1ccccc1
22 |  | 20 nM |  | > 3.7 |  | Cc1cc(NC(=O)Cc2ccccn2)nn1Cc1cc(Cl)ccc1OCc1ccccc1
23 | 9.3 L/kg | 39.8 nM | 75 mL/min/kg | > 3.7 | 4.6 h | Cc1cc(C(=O)NCc2ccccc2)nn1Cc1cc(Cl)ccc1OCc1ccccc1
24 |  | 126 nM |  | > 3.7 |  | Cc1cc(C(=O)Nc2ccccn2)nn1Cc1cc(Cl)ccc1OCc1ccccc1
25 |  | 39.8 nM |  | > 3.7 |  | Cc1cc(NC(=O)Cc2cccnc2)nn1Cc1cc(Cl)ccc1OCc1ccccc1

Row | Vd [1] | IC50 [2] | clearance [3] | logD [4] | half-life [5] | SMILES
26 |  | 158 nM |  |  |  | O=C(Cc1ccccc1)Nc1ccn(Cc2cc(Cl)ccc2OCc2ccccc2)n1
27 |  | 126 nM |  | > 3.7 |  | Cc1cc(C(=O)NC(C)C)nn1Cc1cc(Cl)ccc1OCc1ccccc1
28 |  | 100 nM |  | > 3.7 |  | CNC(=O)c1cc(C)n(Cc2cc(Cl)ccc2OCc2ccccc2)n1
29 |  | 50.1 nM |  | > 3.7 |  | Cc1cc(NC(=O)OC(C)C)nn1Cc1cc(Cl)ccc1OCC(C)C
30 |  |  |  | 1.2 |  | Cc1cc(C(=O)O)nn1Cc1cc(Br)ccc1OCc1ccccc1
31 | 3.5 L/kg | 31.6 nM | 68 mL/min/kg | > 3.7 | 1.7 h | Cc1cc(NC(=O)C2CCCCC2)nn1Cc1cc(Cl)ccc1OCC(C)C
32 |  | 79.4 nM |  | > 3.7 |  | CCOC(=O)Nc1cc(C)n(Cc2cc(Cl)ccc2OCc2ccccc2)n1
33 |  | 25.1 nM |  | > 3.7 |  | Cc1cc(NC(=O)C2CCCC2)nn1Cc1cc(Cl)ccc1OCC(C)C
34 |  | 200 nM |  | > 3.7 |  | COC(=O)Nc1cc(C)n(Cc2cc(Cl)ccc2OCc2ccccc2)n1
35 |  |  |  | 2.5 |  | Cc1ccc(-c2cc(Cl)ccc2OCc2ccccc2)n1-c1cccc(C(=O)O)c1
36 |  | 251 nM |  | 3.1 |  | Cc1cc(C(=O)NN2CCOCC2)nn1Cc1cc(Cl)ccc1OCC(C)C
37 |  | 398 nM |  |  |  | O=C(Cc1ccccn1)Nc1ccn(Cc2cc(Cl)ccc2OCc2ccccc2)n1
38 |  | 316 nM |  | > 3.7 |  | CC(=O)Nc1cc(C)n(Cc2cc(Cl)ccc2OCc2ccccc2)n1
39 |  | 31.6 nM |  | > 3.7 |  | Cc1cc(NC(=O)OC(C)(C)C)nn1Cc1cc(Cl)ccc1OCC(C)C
40 |  | 25.1 nM |  | 3.1 |  | Cc1cc(NC(=O)C(F)(F)c2ccccn2)nn1Cc1cc(Cl)ccc1OCc1ccccc1
41 | 3.3 L/kg | 63.1 nM | 55 mL/min/kg | > 3.7 | 1 h | Cc1cc(NC(=O)C2CCOCC2)nn1Cc1cc(Cl)ccc1OCc1ccccc1
42 |  | 39.8 nM |  | > 3.7 |  | Cc1cc(NC(=O)C2CCOC2)nn1Cc1cc(Cl)ccc1OCc1ccccc1 (stereo not given)
43 |  | 12.6 nM |  | > 3.7 |  | Cc1cc(NC(=O)c2c(F)cccc2F)nn1Cc1cc(Cl)ccc1OCc1ccccc1
44 |  | 6.31 nM |  | 3.2 |  | Cc1cc(NC(=O)CC2CCCCC2)nn1Cc1cc(Cl)ccc1OCc1ccccc1
45 |  | 50.1 nM |  | > 3.7 |  | Cc1cc(NC(=O)Cc2ccncc2)nn1Cc1cc(Cl)ccc1OCc1ccccc1
46 |  | 39.8 nM |  | > 3.7 |  | Cc1cc(C(=O)Nc2ccccc2)nn1Cc1cc(Cl)ccc1OCc1ccccc1
47 |  | 10 nM |  | 3.7 |  | Cc1cc(C(=O)Nc2c(F)cccc2F)nn1Cc1cc(Cl)ccc1OCc1ccccc1
48 | 3.7 L/kg | 79.4 nM | 86 mL/min/kg | 2.7 | 0.8 h | Cc1cc(NC(=O)O[C@H]2CCOC2)nn1Cc1cc(Cl)ccc1OCc1ccccc1
49 |  | 126 nM |  | 3.7 |  | Cc1cc(C(N)=O)nn1Cc1cc(Cl)ccc1OCc1ccccc1
50 |  | 15.8 nM |  | > 3.7 |  | Cc1cc(NC(=O)C(C)(C)c2ccccn2)nn1Cc1cc(Cl)ccc1OCc1ccccc1

Row | SMILES | Vd [1] | IC50 [2] | clearance [3] | logD [4] | half-life [5]
51 | Cc1cc(C(N)=O)nn1Cc1cc(Cl)ccc1OCC(C)C |  | 126 nM |  | 3.1 | 
